Screening data as filed in PubChem BioAssay.
RAD52 anneal inh = blocks human RAD52 DNA annealing. P43351. recombinant RAD52 DNA annealing, FRET fluorescence. inhibition, % at 18.7 µM. 0.46% of 360,000 active. AID 651710;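 active = every replicate showing at least 50% inhibition; inconclusive = mean inhibition at least 50% but not in every replicate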
GSIS activator = GLuc luminescence reporter in INS-1E cells, primary screen for activators of glucose-dependent secretion of insulin; 0.61% of 370,000 active; INS-1E GLuc reporter insulin secretion, 2-3 h; AID 743287; activation, % at 16.6 µM;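 active = lowest replicate activation of at least 40%, so every replicate reaches that level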;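 note: 0% = median of neutral control wells and 100% = median of IBMX positive control wells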
AF4-AF9 inh = MLL-AF4/AF9 protein interaction inhibition; 0.47% of 350,000 active; inhibition, % at 10 µM; AID 651704; AlphaScreen, biotin-AF4 peptide binding to FLAG-AF9; P42568;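 active = every replicate reaching a set inhibition limit, whatever the replicate mean, cut at about 25% in these data; inconclusive = mean inhibition reaches that limit but some replicates miss it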;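 note: 0% = plate neutral control median and 100% = total signal loss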
Target sequence (P42568 whole entry, looked up): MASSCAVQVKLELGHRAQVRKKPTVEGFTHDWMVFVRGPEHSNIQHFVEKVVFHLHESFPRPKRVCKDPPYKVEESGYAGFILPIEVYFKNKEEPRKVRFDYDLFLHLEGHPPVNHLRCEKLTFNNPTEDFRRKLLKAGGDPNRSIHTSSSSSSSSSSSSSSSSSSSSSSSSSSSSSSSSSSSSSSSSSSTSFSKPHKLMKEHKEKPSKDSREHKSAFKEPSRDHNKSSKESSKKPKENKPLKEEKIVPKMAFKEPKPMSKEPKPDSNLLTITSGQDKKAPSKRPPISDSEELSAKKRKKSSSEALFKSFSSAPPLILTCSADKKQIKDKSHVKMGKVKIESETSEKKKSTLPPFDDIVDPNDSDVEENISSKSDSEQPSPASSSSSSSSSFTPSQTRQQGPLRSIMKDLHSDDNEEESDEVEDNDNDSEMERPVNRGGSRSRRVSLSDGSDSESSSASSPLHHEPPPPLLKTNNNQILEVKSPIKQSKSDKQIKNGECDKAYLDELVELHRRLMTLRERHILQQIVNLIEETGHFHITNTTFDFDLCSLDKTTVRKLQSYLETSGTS
S100A4 inh HTS = S100A4-myosin IIA interaction inhibition | AID 652163 | 0.14% of 360,000 active | inhibition, % at 10.7 µM | S100A4/TAMRA-MyoIIA peptide fluorescence polarization;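 active = mean inhibition of at least 70% across replicates, with every replicate also reaching that level; inconclusive = mean inhibition reaches 70% but some replicates fall short; inactive = mean inhibition below 70%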
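Compound dosing: one dose per compound; test system: human S100A4 monomer with TAMRA-labelled myosin IIA peptide; probe or stimulus: TAMRA-labelled myosin IIA heavy-chain peptide probe, 5 nM; medium: HEPES buffer with Ca2+, pH 7.2; schedule: 5 min incubation before reading; benchmarks: neutral control DMSO, positive control TFP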
ERAP1 HTS inh = ERAP1 (human) enzyme inhibition. 0.15% of 340,000 active. recombinant ERAP1, Leu-AMC fluorescence, 60 min. Q9NZ08. inhibition, % at 10.7 µM;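 active = mean replicate inhibition of at least 30%, or all replicates individually reaching that 30% level; inactive = mean below 30% and not every replicate reaching it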;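 note: 0% = neutral control wells and 100% = L-leucinethiol positive control wells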
An asterisk follows results filed as active; ? = inconclusive; · = no result shown. This is a sample that favours compounds with a hit; in the whole collection about 1.5% have one here.

SMILES	RAD52 anneal inh	GSIS activator	AF4-AF9 inh	S100A4 inh HTS	ERAP1 HTS inh
C[C@H](CO)N1C[C@H](C)[C@H](CN(C)CC2CC2)OCCCC[C@H](C)Oc2ccc(NC(=O)Nc3ccc4c(c3)OCO4)cc2C1=O	55*	·	36*	10	-3
CCC(=O)Nc1ccc2c(c1)OC[C@@H](C)N(Cc1ccncc1)C[C@@H](C)[C@H](OC)CN(C)C2=O	16	17	-4	4	-1
C[C@@H]1CN([C@H](C)CO)C(=O)CCCn2nncc2CO[C@@H]1CN(C)Cc1ccc(C(=O)O)cc1	-3	-8	-3	2	-2
C[C@@H]1CN(C)C(=O)c2cccc(NS(C)(=O)=O)c2O[C@@H]1CN(C)C	·	16	·	·	·
CN1CCN(Cc2c(O)ccc3cc(-c4ccccn4)c(=O)oc23)CC1	-5	5	-5	0	112*
Cc1ccc(Cn2ccsc2=NC(=O)CCl)cc1	-11	63*	-2	-3	2
C[C@@H]1CN([C@H](C)CO)C(=O)c2c(c3ccccc3n2C)-c2ccccc2CO[C@@H]1CN(C)CC1CCCCC1	31	15	11	1	0
N#CCc1nn2c(-c3ccccc3)ccnc2c1C#N	-29	46*	-3	6	-9
COc1ccc(-c2nnc3sc(-c4ccco4)nn23)cc1OC	·	59*	·	·	·
CC1CN(Cc2cc(=O)oc3cc(O)c(Cl)cc23)CC(C)O1 (stereo not given)	-6	-12	-8	0	60*
O=S(c1ccccc1O)S(=O)c1ccccc1O (stereo not given)	-3	·	11	-7	99*
CSc1nc(N)n2nc(C)cc2n1	5	1	-1	9	-7
COc1cccc(S(=O)(=O)N2C[C@@H]3N[C@H](C2)C3c2ccc(-c3ccc(C(=O)N(C)C)cc3)cc2)c1 (stereo not given in full)	·	1	·	·	·
CN1CCN(C(=S)c2cn(Cc3ccccc3)c3ccccc23)CC1	-18	-27	12	-2	1
Cc1ccc(F)c([C@H]2C3C=CCC(c4ccccc4)C3C(=O)N2Cc2ccccc2)c1 (stereo not given in full)	-16	-4	50*	-1	-3
CN1CCc2c(sc(NC(=O)C3COc4ccccc4O3)c2C(N)=O)C1 (stereo not given)	-21	8	0	106*	-1
C=C(CN(C)C)C(=O)c1cc(C)ccc1C	-9	90*	-6	41	5
COc1ccc2c3c(n(C)c2c1)[C@H](CO)NCC31CN(Cc2ccccc2F)C1	·	26	54*	·	·
O=C(C[C@H]1CC[C@H](NC(=O)C2CCC2)[C@H](CO)O1)NCc1ccccc1Cl	-7	11	0	5	0
C[C@@H]1CCCCO[C@@H](CN(C)C(=O)c2ccccc2)[C@@H](C)CN([C@@H](C)CO)C(=O)c2cc(NC(=O)Nc3ccc4c(c3)OCO4)ccc2O1	·	-12	·	·	·
O=C(Nc1ccccc1Cl)C1(c2ccccc2)CC1(Cl)Cl (stereo not given)	·	6	·	·	·
CCOC(=O)c1ccccc1OC(=O)CS(=O)c1ccccc1[N+](=O)[O-] (stereo not given)	-3	-8	0	-3	0
CO[C@H]1CN(C)C(=O)c2cc(NC(=O)C3CCC3)ccc2OC[C@H](C)N(Cc2ccccn2)C[C@@H]1C	-1	0	1	2	5
COc1ccc(-c2ccc3c(c2)[C@@H]2[C@@H](CCN2C(=O)NC2CCCC2)[C@H](CO)N3C)cc1	-1	-28	36*	82*	-1
C/C(=N\Nc1nc(C)cc(-c2ccccc2)n1)c1ccc(F)cc1	-6	·	0	3	21
SMILES	RAD52 anneal inh	GSIS activator	AF4-AF9 inh	S100A4 inh HTS	ERAP1 HTS inh
Cc1ccc(NC(=O)c2oc3ccc(S(=O)(=O)N4CCOCC4)cc3c2C)cc1C	·	79*	·	·	·
CCOc1ccc(NC(=O)[C@@H](NC(=O)OCc2ccccc2)[C@@H](C)CC)cc1	·	49*	·	·	·
N/C(=N\N=C\c1cccs1)SC1CC(=O)N(c2cccc([N+](=O)[O-])c2)C1=O (stereo not given)	0	2	0	-2	7
O=c1cc(Cl)[nH]c(=O)n1CCNc1ncc(C(F)(F)F)cc1Cl	·	3	·	·	·
C[C@H](CO)N1C[C@H](C)[C@H](CN(C)Cc2ccc(C(=O)O)cc2)Oc2ncc(C#CCN(C)C)cc2C1=O	-10	-2	-13	5	2
O=CNc1cc(-c2cccc(F)c2)cn2c(-c3ccc(F)cc3)cnc12	-27	·	-1	2	-3
CCCCC#Cc1ccccc1COC[B-](F)(F)F	-3	73*	-9	-2	4
COc1ccc(N/C=C\C(=O)c2ccc(C)cc2)cc1OC	-58	6	3	1	-4
COc1ccc2c3c([nH]c2c1)[C@H](CO)N(C(C)=O)CC31CCN(Cc2cc(-c3ccccc3)on2)CC1	14	-21	30*	0	-1
COc1cccc(CN2CCC3(CC2)CN(C(=O)Nc2ccc(F)cc2)[C@H](CO)c2c3c3ccc(OC)cc3n2C)c1	·	-29	36*	·	·
O=C1C[C@@H](c2ccccc2)C(=O)N[C@H](c2ccc3c(c2)OCO3)C/C=C\C[C@@H](c2ccc(F)cc2)N1	·	6	·	·	·
CCOC(=O)C1C(=O)C=C(c2cccs2)CC1c1ccccc1C (stereo not given)	·	49*	·	·	·
CCNC(=O)[C@@H]1[C@@H](CO)[C@@H]2Cn3c(ccc(-c4ccccc4F)c3=O)[C@H]1N2C(=O)CC	101*	0	1	10	3
CC(=O)N1CC2(C1)[C@@H](c1ccc(-c3ccc(C#N)cc3)cc1)[C@@H](CO)N2C(C)=O	-9	1	-2	-14	·
CCCC#Cc1ccc2c(c1)[C@H]1[C@H](CCN1C(=O)C1CCCCC1)[C@@H](CO)N2	·	21	·	·	·
CO[C@H]1CN(C)C(=O)c2cc(NC(=O)CC(F)(F)F)ccc2OC[C@H](C)N(C(=O)C2CCOCC2)C[C@@H]1C	-36	-1	-2	-24	-2
CCN(CC)C(=O)Cn1cc(C(=O)C(=O)N2CCN(Cc3ccccc3)CC2)c2ccccc21	-20	60*	-6	-2	-4
